In test [1] the target is T1, Sarcoplasmic/endoplasmic reticulum calcium ATPase 1 (Oryctolagus cuniculus, UniProt P04191). Description: Binding affinity to rabbit hind leg muscle SERCA1a by pyruvate kinase and lactate dehydrogenase coupled assay. The method, boiled down: (§1)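 Rabbit skeletal muscle SR-purified SERCA1a (1 mg/mL) equilibrated in E2 state: 1 mM EGTA, 1 mM Mg2+, 10 mM Tes pH 7.5, 100 mM KCl. 10 μg protein plus compound (1.25–100 μM) preincubated 5 min at 23 °C in ATP-regenerating medium (0.1 mM Ca2+, 1 mM PEP, pyruvate kinase, lactate dehydrogenase, 0.175 mM NADH). Started with 5 mM Mg-ATP; A340 read over 6 min; three repeats.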
T1 sequence (P04191 whole entry): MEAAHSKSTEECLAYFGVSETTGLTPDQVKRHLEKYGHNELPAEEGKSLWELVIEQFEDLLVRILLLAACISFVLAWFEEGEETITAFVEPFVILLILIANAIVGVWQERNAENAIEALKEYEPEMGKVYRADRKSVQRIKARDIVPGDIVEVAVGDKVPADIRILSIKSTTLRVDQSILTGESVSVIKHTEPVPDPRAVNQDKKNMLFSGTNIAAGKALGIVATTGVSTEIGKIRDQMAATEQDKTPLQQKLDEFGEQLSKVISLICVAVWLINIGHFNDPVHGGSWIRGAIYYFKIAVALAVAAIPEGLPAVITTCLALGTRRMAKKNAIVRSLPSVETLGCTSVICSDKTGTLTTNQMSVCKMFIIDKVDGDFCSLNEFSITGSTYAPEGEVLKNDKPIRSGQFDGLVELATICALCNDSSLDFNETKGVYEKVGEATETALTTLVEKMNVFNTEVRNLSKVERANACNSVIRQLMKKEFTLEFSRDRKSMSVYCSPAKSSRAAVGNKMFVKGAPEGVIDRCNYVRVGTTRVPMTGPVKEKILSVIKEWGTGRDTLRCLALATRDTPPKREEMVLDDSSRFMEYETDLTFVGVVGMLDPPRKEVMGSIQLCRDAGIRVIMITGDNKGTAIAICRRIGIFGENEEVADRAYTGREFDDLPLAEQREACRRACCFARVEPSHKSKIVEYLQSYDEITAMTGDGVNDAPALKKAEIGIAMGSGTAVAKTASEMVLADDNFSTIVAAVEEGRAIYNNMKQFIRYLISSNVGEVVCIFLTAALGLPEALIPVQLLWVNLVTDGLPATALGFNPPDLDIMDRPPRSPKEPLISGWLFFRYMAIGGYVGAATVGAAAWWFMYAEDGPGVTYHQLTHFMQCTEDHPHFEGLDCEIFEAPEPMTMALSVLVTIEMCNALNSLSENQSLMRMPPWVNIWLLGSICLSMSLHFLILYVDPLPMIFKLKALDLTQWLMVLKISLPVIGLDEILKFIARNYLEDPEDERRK

Test [2] concerns the target T1, Sarcoplasmic/endoplasmic reticulum calcium ATPase 1. The test is described as follows: Binding affinity to rabbit skeletal muscle SERCA1a preincubated for 5 mins followed by Mg-ATP addition measured over 6 mins by spectrophotometric analysis. The method, boiled down: as §1
Test [3] relates to CCRF-CEM. Description: Cytotoxicity against human CCRF-CEM cells assessed as cell viability after 24 hrs by MTT assay. The class given is functional, cell-based. The method, boiled down: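 Human acute lymphoblastic leukemia CCRF-CEM cells seeded at 4 × 10^4 cells/well and exposed 24 h to a range of compound concentrations. Viability read by MTT. Doxorubicin served as positive control and 0.1% DMSO as solvent control. IC50 derived by nonlinear regression. Data are means ± SD of three independent experiments.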

Test [4] is filed under the species Sus scrofa. Description: Inhibition of pig kidney outer medulla Na+,K+-ATPase at 50 uM relative to control. The method, boiled down:
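Purified pig kidney outer medulla Na+,K+-ATPase membranes. Steady-state activity at 37 °C in 130 mM NaCl, 20 mM KCl, 4 mM MgCl2, 3 mM ATP, 20 mM histidine pH 7.4. Read-out is phosphate liberation, with 1 mM ouabain as the nonspecific ATPase blank. Compounds tested over 1–50 μM.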

A short description of test [5]: Inhibition of Wistar rat stomach H+,K+-ATPase after 1 hr.

A value given as a limit tells only on which side of the number the result lay.

We go through 14 molecules from ChEMBL document CHEMBL3585273, “Discovery of Tricyclic Clerodane Diterpenes as Sarco/Endoplasmic Reticulum Ca(2+)-ATPase Inhibitors and Structure-Activity Relationships” (J Nat Prod, 2015).

With `C[C@H]1O[C@@H](O[C@H]2CC[C@@]3(C)[C@@H](CC[C@]4(C)[C@@H]3C=C[C@]35OC[C@@]6(CCC(C)(C)C[C@H]63)[C@H](O)C[C@]54C)[C@]2(C)CO)[C@H](O)[C@@H](O[C@@H]2O[C@H](CO)[C@@H](O)[C@H](O)[C@H]2O)[C@@H]1O`, the Kd – broadly, the concentration at which binding is half-saturated – in test [1] turned out to be 50 µM.
Turning to `CC(=O)O[C@H]1O[C@@H](OC(C)=O)[C@]23C1=C[C@H](O)C[C@H]2[C@](C)(CCC1=CCOOC1)[C@H](C)C[C@@H]3OC(=O)/C=C/c1ccccc1`, the Kd in test [2] came out at 22.3 µM.
Still for that read-out and setting: then `C=CC(=C)[C@H](O)C[C@]1(C)[C@H](C)C[C@H](OC(=O)CC(O)CCCCCCCCC)[C@@]23C(=C[C@H](O)C[C@@H]12)[C@@H](OC(C)=O)O[C@H]3OC(C)=O` (stereo partly drawn), with 31.5 µM.
Take `C=C/C(C)=C/C[C@]1(C)[C@H](C)C[C@H](OC(C)=O)[C@@]23C(=C[C@H](OC(=O)c4ccc(O)cc4)C[C@@H]12)[C@@H](OC(C)=O)O[C@H]3OC(C)=O`: the Kd in test [2] turned out to be 20.1 µM. In addition, the IC50 (commonly the concentration needed to halve the response being measured) in test [3] was 1.2 µM.
`C=C/C(C)=C/C[C@]1(C)[C@H](C)CC[C@@]23C(=CC(=O)C[C@@H]12)[C@@H](OC(C)=O)O[C@H]3OC(C)=O`: the Kd in test [2] stood at 96.5 µM.
Turning to `C=C/C(C)=C/C[C@]1(C)[C@H](C)[C@@H](OC(=O)CCC)[C@H](O)[C@@]23C(=C[C@H](OC)C[C@@H]12)[C@@H](OC(=O)CCC)O[C@H]3OC(C)=O`, the equilibrium dissociation constant (Kd) in test [2] turned out to be 10.1 µM. In addition, in test [4], the inhibition (in general, the relative decrease from the control value, in per cent) amounted to 4.41%. Also, in test [3], the half-maximal inhibitory concentration (IC50) was 0.7 µM.
Regarding `C[C@H](C[C@H](O)[C@H]1OC1(C)C)C1=C2C[C@H](O)[C@H]3[C@@]4(C)CCC(=O)C(C)(C)[C@@H]4CC[C@]3(C)[C@@]2(C)CC1` [ALISOL B], the Kd in test [1] was found to be 27 µM.
On to IVERMECTIN, for which, in test [5], the IC50 is 7.59 µM.
For the molecule `C=C/C(C)=C/C[C@]1(C)[C@H](C)[C@@H](O)[C@H](O)[C@@]23C(=C[C@H](OC)C[C@@H]12)[C@@H](O)O[C@H]3O`, the Kd in test [2] was over 100 µM. For the same molecule, the inhibition in test [4] was determined as 6.55%. Also, in test [3], the 50% inhibitory concentration (IC50) was determined as 4.3 µM.
In the case of `C=CC(=C)CC[C@]1(C)[C@H](C)C[C@H](OC(=O)CC(O)CCCCCCCCC)[C@@]23C(=C[C@H](O)C[C@@H]12)[C@@H](OC(C)=O)O[C@H]3OC(C)=O` (stereo partly drawn), in test [2], the Kd was determined as 7.5 µM. For the same molecule, in test [4], the inhibition worked out at 26.3%.
Consider `C=CC(=C)CC[C@]1(C)[C@H](C)C[C@H](OC(=O)/C=C/c2ccccc2)[C@@]23C(=C[C@H](O)C[C@@H]12)[C@@H](OC(C)=O)O[C@H]3OC(C)=O`, for which the Kd in test [2] was 48.1 µM.
For `C=C/C(C)=C/C[C@]1(C)[C@H](C)C[C@H](O)[C@@]23C(=C[C@H](OC(=O)c4ccc(O)cc4)C[C@@H]12)[C@@H](OC(C)=O)O[C@H]3OC(C)=O` [CASEARBORIN D], the Kd in test [2] was 2 µM. The molecule also yielded an inhibition in test [4] of 23.8%. The IC50 in test [3] stood at 1.1 µM.
`C=CC(=C)CC[C@]1(C)[C@H](C)C[C@H](O)[C@@]23C(=C[C@@H](OC(=O)/C=C/c4ccccc4)C[C@@H]12)[C@@H](OC(C)=O)O[C@H]3OC(C)=O`: the Kd in test [2] stood at 32.1 µM.
Consider `C=CC(=C)CC[C@]1(C)[C@H](C)CC[C@@]23C(C[C@H](OC(C)=O)C[C@@H]12)[C@@H](OC(C)=O)O[C@H]3OC(C)=O` (stereo partly drawn), for which, in test [2], the Kd came out at 103 µM. The IC50 in test [3] stood at 12 µM.
